Laboratory results reported in ChEMBL document CHEMBL3994591, “Novel ferulic amide derivatives with tertiary amine side chain as acetylcholinesterase and butyrylcholinesterase inhibitors: The influence of carbon spacer length, alkylamine and aromatic group” (Eur J Med Chem, 2017).

Key:
[1] = Inhibition of carboxylesterase (unknown origin) using 4-nitrophenyl acetate as substrate by UV-Vis spectrophotometer; set-up: species or system Homo sapiens
Method in brief: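 Read-out was 4-nitrophenol released by CaE hydrolysis of 1.0 mmol/L 4-nitrophenyl acetate, measured at 405 nm. Reactions ran in 100 mmol/L potassium phosphate buffer, pH 8.0, at 25 °C. CaE activity was taken as proportional to 4-nitrophenol concentration.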

[2] = target: Acetylcholinesterase (Homo sapiens, UniProt P22303); assay: Inhibition of acetylcholinesterase (unknown origin) using acetylthiocholine iodide as substrate after 25 mins by Ellmann method
Method in brief: (§1)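 Modified Ellman assay, triplicate. Compounds dissolved in Tween 80, diluted with water to five concentrations. Mix: enzyme […], substrate (acetylthiocholine iodide or butyrylthiocholine iodide) and test compound in phosphoric acid buffer, pH 8.0, 0.1 mol/L. Incubated 25 min at 30 °C, then terminated. IC50 reported as mean ± SD of three experiments.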

[3] = target: Cholinesterase (Homo sapiens, UniProt P06276); assay: Inhibition of butyrylcholinesterase (unknown origin) using butyrylthiocholine iodide as substrate after 25 mins by Ellmann method; method in brief: as §1
[4] = organism: Homo sapiens; assay: Selectivity index, ratio of IC50 for butyrylcholinesterase (unknown origin) to IC50 for acetylcholinesterase (unknown origin)
[5] = Octanol-water partition coefficient, log P of the compound at pH 7.4 by shake flask method; type: physicochemical
Method in brief: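 Shake flask partition between octanol and PBS (pH 7.4). Mixture shaken at 37 °C overnight, then centrifuged at 2000 rpm for 20 min. Phases analysed by C18 HPLC with methanol-0.1% TEA (85:15, v/v) at 1.0 mL/min and 32 °C, detection at 322 nm. Run in triplicate, log P calculated.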

Sequence of Cholinesterase (P06276 whole entry): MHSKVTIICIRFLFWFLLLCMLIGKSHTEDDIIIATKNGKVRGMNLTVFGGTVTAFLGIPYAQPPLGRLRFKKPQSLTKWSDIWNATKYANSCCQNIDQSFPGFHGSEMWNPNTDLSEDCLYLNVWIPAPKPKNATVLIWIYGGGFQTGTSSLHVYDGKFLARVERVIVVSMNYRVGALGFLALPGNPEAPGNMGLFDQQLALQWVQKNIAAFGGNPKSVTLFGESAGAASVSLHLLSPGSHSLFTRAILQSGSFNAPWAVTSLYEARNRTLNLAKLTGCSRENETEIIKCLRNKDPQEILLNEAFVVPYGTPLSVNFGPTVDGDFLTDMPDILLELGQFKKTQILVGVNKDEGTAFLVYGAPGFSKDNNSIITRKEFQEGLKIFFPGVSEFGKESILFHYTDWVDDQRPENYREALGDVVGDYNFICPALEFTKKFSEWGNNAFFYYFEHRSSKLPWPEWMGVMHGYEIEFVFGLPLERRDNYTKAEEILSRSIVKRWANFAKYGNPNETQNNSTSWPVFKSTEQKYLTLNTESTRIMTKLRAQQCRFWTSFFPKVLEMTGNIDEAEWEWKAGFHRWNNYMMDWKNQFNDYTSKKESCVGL
Sequence of Acetylcholinesterase (P22303 whole entry): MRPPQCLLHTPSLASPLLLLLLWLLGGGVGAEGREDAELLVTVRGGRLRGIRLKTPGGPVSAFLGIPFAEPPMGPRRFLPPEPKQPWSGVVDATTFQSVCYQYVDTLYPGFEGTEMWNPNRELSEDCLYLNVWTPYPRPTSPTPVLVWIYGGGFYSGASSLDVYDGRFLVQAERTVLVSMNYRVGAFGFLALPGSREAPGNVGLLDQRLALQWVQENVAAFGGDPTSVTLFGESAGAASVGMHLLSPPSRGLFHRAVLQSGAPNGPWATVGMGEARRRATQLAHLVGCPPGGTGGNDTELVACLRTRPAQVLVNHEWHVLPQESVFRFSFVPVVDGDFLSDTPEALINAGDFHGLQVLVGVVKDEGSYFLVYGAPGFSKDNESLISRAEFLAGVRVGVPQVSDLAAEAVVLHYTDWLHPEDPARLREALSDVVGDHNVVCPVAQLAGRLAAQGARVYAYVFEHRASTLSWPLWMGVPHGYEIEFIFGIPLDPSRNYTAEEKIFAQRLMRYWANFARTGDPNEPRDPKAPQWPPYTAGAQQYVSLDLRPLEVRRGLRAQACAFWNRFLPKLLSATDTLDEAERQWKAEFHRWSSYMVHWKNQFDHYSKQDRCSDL

Row | SMILES | IC50 [1] | IC50 [2] | IC50 [3] | Ratio IC50 [4] | logD [5]
1 | COc1cc(/C=C/C(=O)Nc2ccccc2)ccc1OCCCCN(C)C | > 500 µM | 100 µM | 25.9 µM | 0.26 | 1.57
2 | COc1cc(/C=C/C(=O)Nc2ccccc2)ccc1OCCCCCCCCN1CCCC1 | > 500 µM | 2.91 µM | 4.03 µM | 1.38 | 1.78
3 | COc1cc(/C=C/C(=O)O)ccc1OCCCCCCN1CCCC1 | > 500 µM | 69.9 µM | 287 µM | 4.1 | 1.29
4 | CCOC(=O)/C=C/c1ccc(OCCCCCCN(CC)CC)c(OC)c1 | > 500 µM | 1.94 µM | 11.4 µM | 5.87 | 1.8
5 | COc1cc(/C=C/C(=O)Nc2ccccc2)ccc1OCCCCCCCCCCN1CCCCC1 | > 500 µM | 11.1 µM | 4.84 µM | 0.44 | 1.83
6 | COc1cc(/C=C/C(=O)Nc2ccccc2)ccc1OCCCN(C)C | > 500 µM | 33.9 µM | 20 µM | 0.59 | 1.55
7 | COc1cc(/C=C/C(=O)Nc2ccccc2)ccc1OCCCCCCCCN1CCCCC1 | > 500 µM | 4.12 µM | 5.45 µM | 1.32 | 1.79
8 | COc1cc(/C=C/C(=O)Nc2ccccc2)ccc1OCCCCN1CCCCC1 | > 500 µM | 7.14 µM | 5.69 µM | 0.8 | 1.61
9 | COc1cc(/C=C/C(=O)Nc2ccccc2)ccc1OCCN1CCCC1 | > 500 µM | 35.1 µM | 12.7 µM | 0.36 | 1.54
10 | COc1cc(/C=C/C(=O)Nc2ccccc2)ccc1OCCCCCN(C)C | > 500 µM | 33 µM | 12.1 µM | 0.37 | 1.61
11 | COc1cc(/C=C/C(=O)Nc2ccccc2)ccc1OCCCN1CCCCC1 | > 500 µM | 14.5 µM | 4.78 µM | 0.33 | 1.58
12 | COc1cc(/C=C/C(=O)Nc2ccccc2)ccc1OCCCCCN1CCCCC1 | > 500 µM | 4.8 µM | 5.9 µM | 1.23 | 1.65
13 | COc1cc(/C=C/C(=O)Nc2ccccc2)ccc1OCCCCCCN(C)C | > 500 µM | 8.4 µM | 6.72 µM | 0.8 | 1.69
14 | CCN(CC)CCCCCCOc1ccc(/C=C/C(=O)O)cc1OC | > 500 µM | 2.67 µM | 263 µM | 98.6 | 1.29
15 | CCOC(=O)/C=C/c1ccc(OCCCCCCCCN(CC)CC)c(OC)c1 | > 500 µM | 1.56 µM | 13 µM | 8.37 | 1.98
16 | COc1cc(/C=C/C(=O)O)ccc1OCCCCCCN1CCCCC1 | > 500 µM | 45.6 µM | 146 µM | 3.2 | 1.32
17 | CCN(CC)CCCCCCCCOc1ccc(/C=C/C(=O)Nc2ccccc2)cc1OC | > 500 µM | 1.36 µM | 3.98 µM | 2.93 | 1.75
18 | CCN(CC)CCCCOc1ccc(/C=C/C(=O)Nc2ccccc2)cc1OC | > 500 µM | 41.6 µM | 25.1 µM | 0.6 | 1.59
19 | CCN(CC)CCCCCCCCCCOc1ccc(/C=C/C(=O)Nc2ccccc2)cc1OC | > 500 µM | 14.9 µM | 8.47 µM | 0.57 | 1.83
